Source: ChEMBL document CHEMBL1124220 (J Med Chem, 1988)
Starred links: 1 amine or outer side, 2 acyl side, 3 side chain; linkers in the order of their positions; H or OH if unused. Non-standard residues stand in square brackets, D forms with d. Residues, ends and D or L forms follow the SMILES beside them. Ala(imidazol-2-yl) = N[C@@H](Cc1ncc[nH]1)C(=O)O; X2 = O=C([C@H](CCc1ncc[nH]1)N[*:1])[*:2]; Phe(4-NH2) = Nc1ccc(C[C@H](N)C(=O)O)cc1; 3Thi = N[C@@H](Cc1ccsc1)C(=O)O; Aib = CC(C)(N)C(=O)O; Sar = CNCC(=O)O

How the values were obtained:
Assay type in all cases: functional
Oryctolagus cuniculus = organism: Oryctolagus cuniculus; experiment: In vitro agonist angiotensin II like activity was measured in the rabbit aorta strip assay
In short: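 Isolated rabbit aortic strips in vitro. Agonist (AII-like) activity expressed as percent of the activity of AII.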

Rattus norvegicus [1] = experiment: In vivo agonist angiotensin II like activity was measured in rat blood pressure assay; set-up: concentration or dose not given beside the values
In short: (§1)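 Rat blood pressure in vivo. Residual AII-like activity read as the pressor rise (mmHg) after a 1-μg intravenous bolus of compound. Mean of at least five tests with standard error.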

Rattus norvegicus [2] = experiment: Antagonist activity ID50 was measured in vivo in the rat blood pressure assay
In short: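 Rat blood pressure in vivo, 250-g rats, compound given by infusion. AII dose-response curves measured before and during the infusion. ID50 expressed as ng/rat per min. Mean of at least five tests with standard error.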

Rattus norvegicus [3] = experiment: In vivo agonist angiotensin II like activity was measured in rat blood pressure increase by a 1 ug iv injection; in short: as §1

| SMILES | Activity (Oryctolagus cuniculus) [%] | Activity (Rattus norvegicus [1]) [%] | other results |
| --- | --- | --- | --- |
| CC[C@H](C)[C@H](NC(=O)[C@@H]1CCCN1C(=O)[C@H](Cc1c[nH]cn1)NC(=O)[C@@H](NC(=O)[C@H](Cc1ccc(O)cc1)NC(=O)[C@@H](NC(=O)[C@H](C)N)C(C)C)[C@@H](C)CC)C(=O)O | 0 | – | – |
| CC[C@H](C)[C@H](NC(=O)[C@H](Cc1ccc(O)cc1)NC(=O)[C@@H](NC(=O)[C@@H](N)CCCN)C(C)C)C(=O)N[C@@H](Cc1c[nH]cn1)C(=O)N1CCC[C@H]1C(=O)N[C@@H](Cc1ccccc1)C(=O)O | – | 3 | – |
| CC[C@H](C)[C@H](NC(=O)[C@H](Cc1ccc(O)cc1)NC(=O)[C@@H](NC(=O)[C@H](N)CCCCN=C(N)N)C(C)C)C(=O)N[C@@H](Cc1c[nH]cn1)C(=O)N1CCC[C@H]1C(=O)N[C@@H](Cc1ccccc1)C(=O)O | – | 11 | – |
| CC[C@H](C)[C@H](NC(=O)[C@@H]1CCCN1C(=O)[C@H](Cc1c[nH]cn1)NC(=O)[C@@H](NC(=O)[C@H](Cc1ccc(O)cc1)NC(=O)[C@@H](NC(=O)CN(C)C(=O)CNC)C(C)C)[C@@H](C)CC)C(=O)O (H-[Sar][Sar]VYIHPI-OH) | 0 | – | ID50 (Rattus norvegicus [2]): 150 ng min-1 rat-1; BP increase (Rattus norvegicus [3]): 8.5 mmHg |
| CC[C@H](C)[C@H](NC(=O)[C@H](Cc1ccc(O)cc1)NC(=O)[C@@H](NC(=O)[C@@H](N)CCCN=C(N)N)C(C)C)C(=O)N[C@@H](Cc1c[nH]cn1)C(=O)N1CCC[C@H]1C(=O)N[C@@H](Cc1ccccc1)C(=O)O (stereo in doubt; 6) | 43.3 | 33.3 | – |
| CC[C@H](C)[C@H](NC(=O)[C@H](Cc1ccc(O)cc1)NC(=O)[C@@H](NC(=O)[C@@H](N)CCCCN)C(C)C)C(=O)N[C@@H](Cc1c[nH]cn1)C(=O)N1CCC[C@H]1C(=O)N[C@@H](Cc1ccccc1)C(=O)O | – | 3 | – |
| CC[C@H](C)[C@H](NC(=O)[C@@H]1CCCN1C(=O)[C@H](Cc1c[nH]cn1)NC(=O)[C@@H](NC(=O)[C@H](Cc1ccc(O)cc1)NC(=O)[C@@H](NC(=O)[C@@H](C)N)C(C)C)[C@@H](C)CC)C(=O)O | 0 | – | ID50 (Rattus norvegicus [2]): 100 ng min-1 rat-1; BP increase (Rattus norvegicus [3]): 5 mmHg |
| CC[C@H](C)[C@H](NC(=O)[C@@H]1CCCN1C(=O)[C@H](Cc1c[nH]cn1)NC(=O)[C@@H](NC(=O)[C@H](Cc1ccc(O)cc1)NC(=O)[C@@H](NC(=O)C(C)(C)N)C(C)C)[C@@H](C)CC)C(=O)O (H-[Aib]VYIHPI-OH) | 0 | – | – |
| CC[C@H](C)[C@H](NC(=O)[C@H](Cc1ccc(O)cc1)NC(=O)[C@@H](NC(=O)[C@H](CCCN=C(N)N)NC(=O)CNC)C(C)C)C(=O)N[C@@H](Cc1c[nH]cn1)C(=O)N1CCC[C@H]1C(=O)N[C@H](C(=O)O)[C@@H](C)O (H-[Sar]RVYIHPT-OH) | 0.6 | – | – |
| CC[C@H](C)[C@H](NC(=O)[C@H](Cc1ccc(O)cc1)NC(=O)[C@@H](NC(=O)[C@H](CCCN=C(N)N)NC(=O)[C@@H](N)CC(=O)O)C(C)C)C(=O)N[C@@H](CCCCN)C(=O)N1CCC[C@H]1C(=O)N[C@@H](Cc1ccccc1)C(=O)O (H-DRVYIKPF-OH) | – | – | Activity (Rattus norvegicus [3]): 0.1% |
| CC[C@H](C)[C@H](NC(=O)[C@H](Cc1ccc(O)cc1)NC(=O)[C@@H](NC(=O)[C@H](CCCN=C(N)N)NC(=O)[C@@H](N)CC(=O)O)C(C)C)C(=O)N[C@@H](Cc1ncc[nH]1)C(=O)N1CCC[C@H]1C(=O)N[C@@H](Cc1ccccc1)C(=O)O (H-DRVYI[Ala(imidazol-2-yl)]PF-OH) | – | 0.4 | – |
| CC[C@H](C)[C@H](NC(=O)[C@@H]1CCCN1C(=O)[C@H](Cc1c[nH]cn1)NC(=O)[C@@H](NC(=O)[C@H](Cc1ccc(O)cc1)NC(=O)[C@@H](NC(=O)[C@@H](C)NC)C(C)C)[C@@H](C)CC)C(=O)O | 0 | – | ID50 (Rattus norvegicus [2]): 25 ng min-1 rat-1; BP increase (Rattus norvegicus [3]): 10 mmHg |
| CC[C@H](C)[C@H](NC(=O)[C@H](Cc1ccc(O)cc1)NC(=O)[C@@H](NC(=O)[C@H](N)CCCN)C(C)C)C(=O)N[C@@H](Cc1c[nH]cn1)C(=O)N1CCC[C@H]1C(=O)N[C@@H](Cc1ccccc1)C(=O)O | – | 23 | – |
| CC[C@H](C)[C@H](NC(=O)[C@H](Cc1ccc(O)cc1)NC(=O)[C@@H](NC(=O)[C@H](CCCN=C(N)N)NC(=O)CNC)C(C)C)C(=O)N[C@@H](CC(=O)O)C(=O)N1CCC[C@H]1C(=O)N[C@H](C(=O)O)[C@@H](C)O (H-[Sar]RVYIDPT-OH) | 0 | – | – |
| CC[C@H](C)[C@H](NC(=O)[C@H](Cc1ccc(O)cc1)NC(=O)[C@@H](NC(=O)[C@H](CCCN=C(N)N)NC(=O)[C@@H](N)CC(=O)O)C(C)C)C(=O)N[C@@H](CCc1ncc[nH]1)C(=O)N1CCC[C@H]1C(=O)N[C@@H](Cc1ccccc1)C(=O)O (H-DRVYI[X2]PF-OH) | – | 0.05 | – |
| CC[C@H](C)[C@H](NC(=O)[C@H](Cc1ccc(O)cc1)NC(=O)[C@@H](NC(=O)[C@H](CCCN=C(N)N)NC(=O)[C@@H](N)CC(=O)O)C(C)C)C(=O)N[C@@H](Cc1cncn1C)C(=O)N1CCC[C@H]1C(=O)N[C@@H](Cc1ccccc1)C(=O)O | – | 0.05 | – |
| CC[C@H](C)[C@H](NC(=O)[C@H](Cc1ccc(O)cc1)NC(=O)[C@@H](NC(=O)[C@H](CCCN=C(N)N)NC(=O)[C@@H](N)CC(N)=O)C(C)C)C(=O)N[C@@H](Cc1c[nH]cn1)C(=O)N1CCC[C@H]1C(=O)N[C@@H](Cc1ccccc1)C(=O)O (H-NRVYIHPF-OH) | – | 4 | – |

| SMILES | Activity (Oryctolagus cuniculus) [%] | Activity (Rattus norvegicus [1]) [%] | other results |
| --- | --- | --- | --- |
| CC[C@H](C)[C@H](NC(=O)[C@@H]1CCCN1C(=O)[C@H](CCCCN)NC(=O)[C@@H](NC(=O)[C@H](Cc1ccc(O)cc1)NC(=O)[C@@H](NC(=O)[C@H](CCCN=C(N)N)NC(=O)CNC)C(C)C)[C@@H](C)CC)C(=O)O (H-[Sar]RVYIKPI-OH) | 0 | – | – |
| CC[C@H](C)[C@H](NC(=O)[C@H](Cc1ccc(O)cc1)NC(=O)[C@@H](NC(=O)[C@H](N)CCCCN)C(C)C)C(=O)N[C@@H](Cc1c[nH]cn1)C(=O)N1CCC[C@H]1C(=O)N[C@@H](Cc1ccccc1)C(=O)O | – | 23 | – |
| CC[C@H](C)[C@H](NC(=O)[C@H](Cc1ccc(O)cc1)NC(=O)[C@@H](NC(=O)[C@@H](C)N)C(C)C)C(=O)N[C@@H](Cc1c[nH]cn1)C(=O)N1CCC[C@H]1C(=O)N[C@@H](Cc1ccccc1)C(=O)O | – | 48 | – |
| CC[C@H](C)[C@H](NC(=O)[C@H](Cc1ccc(O)cc1)NC(=O)[C@@H](NC(=O)[C@H](CCCN=C(N)N)NC(=O)[C@@H](N)CC(=O)O)C(C)C)C(=O)N[C@@H](Cc1cn(C)cn1)C(=O)N1CCC[C@H]1C(=O)N[C@@H](Cc1ccccc1)C(=O)O | – | 5 | – |
| CC[C@H](C)[C@H](NC(=O)[C@H](Cc1ccc(O)cc1)NC(=O)[C@@H](NC(=O)[C@@H](C)NC)C(C)C)C(=O)N[C@@H](Cc1c[nH]cn1)C(=O)N1CCC[C@H]1C(=O)N[C@@H](Cc1ccccc1)C(=O)O | 1.4 | – | BP increase (Rattus norvegicus [3]): 85 mmHg |
| CC[C@H](C)[C@H](NC(=O)[C@@H]1CCCN1C(=O)[C@@H](Cc1c[nH]cn1)NC(=O)[C@@H](NC(=O)[C@H](Cc1ccc(O)cc1)NC(=O)[C@@H](NC(=O)[C@H](CCCN=C(N)N)NC(=O)CNC)C(C)C)[C@@H](C)CC)C(=O)O | 0 | – | – |
| CC[C@H](C)[C@H](NC(=O)[C@H](Cc1ccc(O)cc1)NC(=O)[C@@H](NC(=O)[C@H](CCCN=C(N)N)NC(=O)[C@@H](N)CC(=O)O)C(C)C)C(=O)N[C@@H](Cc1ccsc1)C(=O)N1CCC[C@H]1C(=O)N[C@@H](Cc1ccccc1)C(=O)O (H-DRVYI[3Thi]PF-OH) | – | 19.3 | – |
| CC[C@H](N)C(=O)N[C@H](C(=O)N[C@@H](Cc1ccc(O)cc1)C(=O)N[C@H](C(=O)N[C@@H](Cc1c[nH]cn1)C(=O)N1CCC[C@H]1C(=O)N[C@@H](Cc1ccccc1)C(=O)O)[C@@H](C)CC)C(C)C | – | 0.92 | – |
| CC[C@H](C)[C@H](NC(=O)[C@H](Cc1ccc(O)cc1)NC(=O)[C@@H](NC(=O)[C@H](CCCN=C(N)N)NC(=O)[C@@H](N)CC(=O)O)C(C)C)C(=O)N[C@@H](Cc1ccccc1)C(=O)N1CCC[C@H]1C(=O)N[C@@H](Cc1ccccc1)C(=O)O (H-DRVYIFPF-OH) | – | 5.1 | – |
| CC[C@H](C)[C@H](NC(=O)[C@H](Cc1ccc(O)cc1)NC(=O)[C@@H](NC(=O)[C@@H](N)CCCN=C(N)N)C(C)C)C(=O)N[C@@H](Cc1c[nH]cn1)C(=O)N1CCC[C@H]1C(=O)N[C@@H](Cc1ccccc1)C(=O)O (stereo in doubt; 5) | 47.4 | 15 | – |
| CC[C@H](C)[C@H](NC(=O)[C@@H]1CCCN1C(=O)[C@H](Cc1c[nH]cn1)NC(=O)[C@@H](NC(=O)[C@H](Cc1ccc(O)cc1)NC(=O)[C@@H](NC(=O)[C@H](CCCNC(N)=O)NC(=O)CNC)C(C)C)[C@@H](C)CC)C(=O)O | 0 | – | BP increase (Rattus norvegicus [3]): 25 mmHg |
| CC[C@H](C)[C@H](NC(=O)[C@H](Cc1ccc(O)cc1)NC(=O)[C@@H](NC(=O)[C@H](CCCN=C(N)N)NC(=O)[C@@H](N)CC(=O)O)C(C)C)C(=O)N[C@@H](C)C(=O)N1CCC[C@H]1C(=O)N[C@@H](Cc1ccccc1)C(=O)O (H-DRVYIAPF-OH) | – | 0.8 | – |
| CC[C@H](C)[C@H](NC(=O)[C@H](Cc1ccc(O)cc1)NC(=O)[C@@H](NC(=O)CN(C)C(=O)CNC)C(C)C)C(=O)N[C@@H](Cc1c[nH]cn1)C(=O)N1CCC[C@H]1C(=O)N[C@H](C(=O)O)[C@@H](C)O (H-[Sar][Sar]VYIHPT-OH) | 0 | – | – |
| CC[C@H](C)[C@H](NC(=O)[C@H](Cc1ccc(O)cc1)NC(=O)[C@@H](NC(=O)C(C)(C)N)C(C)C)C(=O)N[C@@H](Cc1c[nH]cn1)C(=O)N1CCC[C@H]1C(=O)N[C@@H](Cc1ccccc1)C(=O)O (H-[Aib]VYIHPF-OH) | 0 | – | BP increase (Rattus norvegicus [3]): 60 mmHg |
| CC[C@H](C)[C@H](NC(=O)[C@H](Cc1ccc(O)cc1)NC(=O)[C@@H](NC(=O)[C@H](C)N)C(C)C)C(=O)N[C@@H](Cc1c[nH]cn1)C(=O)N1CCC[C@H]1C(=O)N[C@@H](Cc1ccccc1)C(=O)O | – | 3 | – |
| CC[C@H](C)[C@H](NC(=O)[C@H](Cc1ccc(O)cc1)NC(=O)[C@@H](NC(=O)[C@H](CCCN=C(N)N)NC(=O)[C@@H](N)CC(=O)O)C(C)C)C(=O)N[C@@H](Cc1ccc(N)cc1)C(=O)N1CCC[C@H]1C(=O)N[C@@H](Cc1ccccc1)C(=O)O (H-DRVYI[Phe(4-NH2)]PF-OH) | – | 0.05 | – |
